From ChEMBL document CHEMBL4765343, “Design and synthesis of novel SCM-198 analogs as cardioprotective agents: Structure-activity relationship studies and biological evaluations” (Eur J Med Chem, 2020) come the findings set out here.

SMILES strings stand for the structures.

In the first test the test system is H9c2. Description: Antioxidant activity in rat H9c2 cells assessed as protection against H2O2-induced hypoxic injury by measuring cell viability at 1 uM preincubated for 4 hrs followed by H2O2 stimulation for 1 hr by MTT assay relative to control. The format is functional. In a few lines: (§1)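 H9c2 cells at 1 × 10^5 cells/mL, 100 μL per well in triplicate, left 18 h. Compound diluted in DMSO; DMSO alone as negative control. 4 h pretreatment, then 400 nM H2O2 for 1 h. Medium removed and MTT added for 2-4 h, formazan dissolved in DMSO, absorbance at 570 nm. Medium-only wells gave the blank.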
Consider `CC(=O)Oc1cccc(C(=O)OCCCCNC(=N)N)c1`, for which the Activity came to 59.7%.
Still for that read-out and setting: as for `N=C(N)NCCCCOC(=O)C1CCCCC1`, the figure is 52.4%.
On the same count and under the same terms, the value for `COc1cc(C(=O)OCCCCNC(=N)N)cc(OC)c1OC` was 54.1%.
Consider `CC(=O)Oc1ccc(C(=O)OCCCCNC(=N)N)cc1`, for which the Activity is listed as 57.8%.
On to `COc1cc(C(=O)OCCN(C)C)cc(OC)c1O`, for which the Activity is reported as 47.8%.
Same read-out and setting: as for `COc1ccc(C(=O)OCCCCNC(=N)N)cc1`, the figure is 61.2%.
The same measure, in the same setting: the value for `COc1ccc(C(=O)OCCCCNC(=N)N)c(OC)c1OC` was 49.2%; that for `COc1ccc(OC)c(C(=O)OCCCCNC(=N)N)c1` was 53.3%; that for `N=C(N)NCCCCOC(=O)c1ccc2[nH]ccc2c1` was 51.8%.
Still for that read-out and setting: the value for `COc1cc(C(=O)OCC2CCN(C(=N)N)CC2)cc(OC)c1O` was 56.2%.
As to `N=C(N)NCCCCOC(=O)c1ccncc1`, the Activity amounted to 54%.
On the same count and under the same terms, as for `COc1cc(C(=O)OCCN2CCOCC2)cc(OC)c1O`, the figure is 52.3%; as for `N=C(N)NCCCCOC(=O)c1ccco1`, 51.1%; as for `N=C(N)NCCCCO`, 46.8%.
Still for that read-out and setting: the value for `COc1cc(C(=O)OCCCN(C)C)cc(OC)c1O` was 55.2%; that for `COc1cc(C(=O)OCCCCCCNC(=N)N)cc(OC)c1O` was 53.4%; that for `COc1cc(OC)c(C(=O)OCCCCNC(=N)N)c(OC)c1` was 55.2%.
The same measure, in the same setting: the value for `N=C(N)NCCCCOC(=O)C12CC3CC(CC(C3)C1)C2` was 58.2%.
Turning to `COc1cc(/C=C/C(=O)OCCCCNC(=N)N)cc(OC)c1OC`, the Activity was found to be 55.4%.
The same measure, in the same setting: as for `COc1cc(C(=O)OCC2CCN(C(=N)N)CC2)cc(OC)c1OC(C)=O`, the figure is 42.7%; as for `CC(=O)Oc1ccccc1C(=O)OCCCCNC(=N)N`, 57.8%.
On the same count and under the same terms, the value for `COc1cc(C(=O)OCCCCNC(=N)N)ccc1OC(C)=O` was 63.4%; that for `COc1cc(C(=O)OCCNC(=N)N)cc(OC)c1O` was 53.6%; that for `COc1cc(C(=O)OCCCCCNC(=N)N)cc(OC)c1O` was 58.9%.
Same read-out and setting: as for `N=C(N)NCCCCOC(=O)c1ccc(C(F)(F)F)cc1`, the figure is 54.2%.
On to `COc1cc(C(=O)OCCCNC(=N)N)cc(OC)c1O`, for which the Activity was found to be 50.1%.
The same measure, in the same setting: the value for `COc1cc(C(=O)OC(C)CNC(=N)N)cc(OC)c1O` (stereo not given) was 52.2%.
As to `N=C(N)NCCCCOC(=O)c1ccc([N+](=O)[O-])cc1`, the Activity stood at 67.7%.
Same read-out and setting: the value for `N=C(N)NCCCCOC(=O)c1c(F)cc(F)cc1F` was 69.6%; that for `COc1cc(C(=O)OCCCCN)cc(OC)c1O` was 56.3%.

The subject of another test is H9c2. Description: Antioxidant activity in rat H9c2 cells assessed as protection against H2O2-induced hypoxic injury by measuring cell viability at 10 uM preincubated for 4 hrs followed by H2O2 stimulation for 1 hr by MTT assay relative to control. The format is functional. In a few lines:
as §1
With `CC(=O)Oc1cccc(C(=O)OCCCCNC(=N)N)c1`, the Activity is 62.8%.
The same measure, in the same setting: the value for `N=C(N)NCCCCOC(=O)C1CCCCC1` was 58.8%.
Take `COc1cc(C(=O)OCCCCNC(=N)N)cc(OC)c1OC`: the Activity is 53.3%.
On the same count and under the same terms, the value for `CC(=O)Oc1ccc(C(=O)OCCCCNC(=N)N)cc1` was 52.7%.
Consider `COc1cc(C(=O)OCCN(C)C)cc(OC)c1O`, for which the Activity turned out to be 48.5%.
Regarding `COc1ccc(C(=O)OCCCCNC(=N)N)cc1`, the Activity amounted to 58.6%.
In the case of `COc1ccc(C(=O)OCCCCNC(=N)N)c(OC)c1OC`, the Activity stood at 57.8%.
On the same count and under the same terms, as for `COc1ccc(OC)c(C(=O)OCCCCNC(=N)N)c1`, the figure is 57.7%; as for `N=C(N)NCCCCOC(=O)c1ccc2[nH]ccc2c1`, 58.9%; as for `COc1cc(C(=O)OCC2CCN(C(=N)N)CC2)cc(OC)c1O`, 61%.
In the case of `N=C(N)NCCCCOC(=O)c1ccncc1`, the Activity came to 53.2%.
The same measure, in the same setting: as for `COc1cc(C(=O)OCCN2CCOCC2)cc(OC)c1O`, the figure is 50.5%.
Consider `N=C(N)NCCCCOC(=O)c1ccco1`, for which the Activity is recorded as 53.2%.
Still for that read-out and setting: as for `N=C(N)NCCCCO`, the figure is 51.4%.
As for `COc1cc(C(=O)OCCCN(C)C)cc(OC)c1O`, the Activity came out at 61.7%.
The same measure, in the same setting: the value for `COc1cc(C(=O)OCCCCCCNC(=N)N)cc(OC)c1O` was 58.9%; that for `COc1cc(OC)c(C(=O)OCCCCNC(=N)N)c(OC)c1` was 53.4%.
Same read-out and setting: as for `N=C(N)NCCCCOC(=O)C12CC3CC(CC(C3)C1)C2`, the figure is 56.8%.
On the same count and under the same terms, the value for `COc1cc(/C=C/C(=O)OCCCCNC(=N)N)cc(OC)c1OC` was 61.4%.
For the compound `COc1cc(C(=O)OCC2CCN(C(=N)N)CC2)cc(OC)c1OC(C)=O`, the Activity came to 47%.
For the compound `CC(=O)Oc1ccccc1C(=O)OCCCCNC(=N)N`, the Activity is on record as 58.3%.
On the same count and under the same terms, the value for `COc1cc(C(=O)OCCCCNC(=N)N)ccc1OC(C)=O` was 56.4%.
On the same count and under the same terms, the value for `COc1cc(C(=O)OCCNC(=N)N)cc(OC)c1O` was 61.9%; that for `COc1cc(C(=O)OCCCCCNC(=N)N)cc(OC)c1O` was 50.1%; that for `N=C(N)NCCCCOC(=O)c1ccc(C(F)(F)F)cc1` was 51.7%.
On the same count and under the same terms, as for `COc1cc(C(=O)OCCCNC(=N)N)cc(OC)c1O`, the figure is 55.2%; as for `COc1cc(C(=O)OC(C)CNC(=N)N)cc(OC)c1O` (stereo not given), 54.2%.
As for `N=C(N)NCCCCOC(=O)c1ccc([N+](=O)[O-])cc1`, the Activity is 59.6%.
As for `N=C(N)NCCCCOC(=O)c1c(F)cc(F)cc1F`, the Activity is listed as 60.7%.
Same read-out and setting: the value for `COc1cc(C(=O)OCCCCN)cc(OC)c1O` was 56.2%.
